# Laboratory results: ChEMBL document CHEMBL1681654, “Structure and activity relationship of 2-(substituted benzoyl)-hydroxyindoles as novel CaMKII inhibitors” (Bioorg Med Chem Lett, 2011)
# Test: Inhibition of recombinant CAMK2 expressed in Sf9 cells after 20 mins
# In short: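 Baculovirus-expressed CaMKII from infected Sf9 cells (harvested day 3), purified on calmodulin affinity resin. Assayed in 25 mM Tris–HCl pH 7.5, 2 mM DTT, 10 mM MgCl₂, 0.1% CHAPS, 1 mM CaCl₂ with autocamtide-2 substrate, CaM and [γ-³³P]ATP (350–1500 cpm/pmol); 20 min, 30 °C. Reaction spotted onto P30 filtermat, washed with 75 mM phosphoric acid, counted by scintillation.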
row,IC50 [µM],Compound
1,1.6,COc1ccc(S(=O)(=O)N(CCO)c2ccccc2CN(C)C/C=C/c2ccc(Cl)cc2)cc1
2,10,O=C(c1ccccc1)c1cc2cc(O)ccc2[nH]1
3,> 10,O=C(c1ccc(F)cc1)c1cc2cc(O)ccc2[nH]1
4,> 10,O=C(c1ccc(Cl)cc1)c1cc2cc(O)ccc2[nH]1
5,8.8,Cc1ccc(C(=O)c2cc3cc(O)ccc3[nH]2)cc1
6,> 10,COc1ccc(C(=O)c2cc3cc(O)ccc3[nH]2)cc1
7,> 10,O=C(c1ccc(OC(F)(F)F)cc1)c1cc2cc(O)ccc2[nH]1
8,6.4,O=C(c1ccc(-c2ccccc2)cc1)c1cc2cc(O)ccc2[nH]1
9,1.8,O=C(c1cc2cc(O)ccc2[nH]1)c1ccccc1Oc1ccccc1
10,1.7,O=C(c1cccc(Oc2ccccc2)c1)c1cc2cc(O)ccc2[nH]1
11,0.61,O=C(c1ccc(Oc2ccccc2)cc1)c1cc2cc(O)ccc2[nH]1
12,2.3,O=C(c1ccc(Oc2ccccc2)cc1)c1cc2ccc(O)cc2[nH]1
13,7.5,O=C(c1ccc(Oc2ccccc2)cc1)c1cc2ccccc2[nH]1
14,3.9,O=C(c1ccc(OC2CCCC2)cc1)c1cc2cc(O)ccc2[nH]1
15,2.3,O=C(c1ccc(OC2CCCCC2)cc1)c1cc2cc(O)ccc2[nH]1
16,6.8,O=C(c1ccc(OC2CCOC2)cc1)c1cc2cc(O)ccc2[nH]1 (stereo unspecified)
17,> 10,O=C(c1ccc(OC2CCNCC2)cc1)c1cc2cc(O)ccc2[nH]1
18,> 10,CN1CCC(Oc2ccc(C(=O)c3cc4cc(O)ccc4[nH]3)cc2)CC1
19,9.9,CC(=O)N1CCC(Oc2ccc(C(=O)c3cc4cc(O)ccc4[nH]3)cc2)CC1
20,> 10,O=C(c1ccc(Oc2ccccc2)cc1)c1cc2cc(O)ccc2n1S(=O)(=O)c1ccccc1
21,1.3,Cn1c(C(=O)c2ccc(Oc3ccccc3)cc2)cc2cc(O)ccc21
22,1.9,O=C(c1ccc(Oc2ccccc2)cc1)c1cc2cc(O)ccc2n1CCO
23,0.77,CCOC(=O)Cn1c(C(=O)c2ccc(Oc3ccccc3)cc2)cc2cc(O)ccc21
24,1.8,O=C(O)Cn1c(C(=O)c2ccc(Oc3ccccc3)cc2)cc2cc(O)ccc21
25,> 10,O=C(c1ccc(Oc2ccccc2)cc1)c1cc2nc(O)ccc2[nH]1
26,6.8,O=C(c1ccc(Oc2ccccc2)cc1)c1cc2cc(O)ncc2[nH]1
